Activity calls are given as the source filed them. No cut-off for these calls is given here.
Key:
[1] = tested on: DNA; assay: Reversal of Fe2+-induced Escherichia coli pUC19 DNA cleavage at 1:2 compound to Fe2+ mole ratio after 90 mins by agarose gel electrophoresis method; format: functional
Method in brief: (§1)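 Compound (4 μL of 2 mM) preincubated with FeSO4 (1 or 2 μL of 8 mM; compound:Fe 1:1 or 1:2) in bicarbonate buffer 60 min at 37 °C, then pUC19 added for another 90 min; products resolved on 1% agarose gel, ethidium bromide stained.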

[2] = tested on: HeLa; assay: Prooxidant activity in human HeLa cells assessed as increase in H2O2-induced reactive oxygen species at 10 uM preincubated for 24 hrs followed by H2O2 addition and measured after 30 mins by dichlorofluorescein dye-based flow cytometric method; format: functional, cell-based
Method in brief: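 HeLa cells pretreated 24 h with 10 μM compound, washed, loaded with 30 μM DCFH-DA in PBS 45 min at 37 °C. One portion read directly (endogenous ROS); other portion exposed to 10 mM H2O2 30 min at 37 °C. DCF green fluorescence by flow cytometry, 20 000 events per sample; mean ± SD of two independent experiments.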

[3] = tested on: HeLa; assay: Upregulation of miR-206 expression in human HeLa cells at 10 uM after 24 hrs by RT-qPCR method; format: functional, cell-based
[4] = tested on: HeLa; assay: Cell cycle arrest in human HeLa cells assessed as accumulation at sub-G1 phase at 2 times IC50 after 24 hrs in presence of caspase-9 inhibitor Z-LEHD-FMK by propidium iodide-staining based flow cytometric method; format: functional
Method in brief: (§2)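 HeLa cells pretreated 2 h with 40 μM peptide caspase inhibitor (Z-DEVD-FMK caspase-3, Z-IETD-FMK caspase-8 or Z-LEHD-FMK caspase-9), then exposed to 2×IC50 compound; subG1 fraction by propidium iodide flow cytometry, compared with samples lacking inhibitor.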

[5] = tested on: HeLa; assay: Cell cycle arrest in human HeLa cells assessed as decrease in cell levels at G1 phase at 2 times IC50 after 24 hrs by propidium iodide staining-based flow cytometric method; format: functional
Method in brief: (§3)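 HeLa cells treated 24 h at IC50 or 2×IC50 (from 72 h assay), fixed in 70% ethanol, stored at –20 °C ≥1 week, RNase A 30 min 37 °C, propidium iodide stained; flow cytometry, 10 000 gated events. Mean ± SD of three independent experiments; one-way ANOVA with Dunnett's post-test, p < 0.05.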

[6] = tested on: Calf thymus DNA; assay: Binding affinity to calf thymus DNA after 90 mins by spectroscopic titration method; format: nucleic-acid assay; details: Bos taurus
Method in brief: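 Compound fixed at 40 μM titrated with CT-DNA (2.2–13 × 10–5 M) in 40 mM bicarbonate pH 8.4 after 90 min at 37 °C; absorbance at 259 nm per DNA level. Kb from slope/intercept ratio of [DNA]/(εa–εf) versus [DNA] plot; triplicate assays.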

[7] = tested on: HeLa; assay: Cell cycle arrest in human HeLa cells assessed as accumulation at sub-G1 phase at 2 times IC50 after 24 hrs in presence of caspase-3 inhibitor Z-DEVD-FMK by propidium iodide-staining based flow cytometric method; format: functional; method in brief: as §2
[8] = tested on: MRC5; assay: Induction of DNA damage in human MRC5 cells assessed as formation of DNA breaks after 24 hrs by comet assay; format: functional, cell-based
Method in brief: (§4)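 MRC-5 cells exposed 24 h to 3.125–25 μM compound; DNA damage scored as % tail DNA (tail intensity) by comet assay. PBS negative control; H2O2 50 μM 5 min in-gel positive control. Triplicate, repeated twice; mean ± SD.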

[9] = tested on: HL-60; assay: Cytotoxicity against human HL60 cells assessed as decrease in cell survival after 72 hrs by MTT assay; format: functional, cell-based; details: HL-60, 72 h
Method in brief: (§5)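 HeLa (2000/well), A549 and MRC-5 (5000/well) seeded 20 h before treatment; HL-60 (7000/well) 2 h before. Five concentrations (6.25–100 μM or 3.125–50 μM) from 5 mM DMSO stocks, final DMSO ≤1%, 72 h; survival by MTT. Cisplatin positive control; three independent experiments in triplicate.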

[10] = tested on: DNA; assay: Reversal of Fe2+-induced Escherichia coli pUC19 DNA cleavage at 1:1 compound to Fe2+ mole ratio after 90 mins by agarose gel electrophoresis method; format: functional; method in brief: as §1
[11] = tested on: DNA; assay: Induction of Escherichia coli pUC19 DNA cleavage at 0.05 to 0.4 mM after 90 mins by agarose gel electrophoresis method; format: nucleic-acid assay
Method in brief: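 Plasmid pUC19 (from E. coli XL1 blue; 460 ng, 12 nM) incubated with compound (0.05–0.4 mM; from 2 mM DMSO stock) in 20 μL 40 mM bicarbonate pH 8.4 at 37 °C for 90 min; 1% agarose gel in TAE at 80 V, ethidium bromide staining, UV at 312 nm; supercoiled/nicked/linear forms scored.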

[12] = tested on: HeLa; assay: Downregulation of TIMP3 gene expression in human HeLa cells at 10 uM after 24 hrs by RT-qPCR method; format: functional, cell-based
[13] = tested on: HeLa; assay: Downregulation of VEGFA gene expression in human HeLa cells at 10 uM after 24 hrs by RT-qPCR method; format: functional, cell-based
[14] = tested on: Calf thymus DNA; assay: Binding affinity to calf thymus DNA assessed as hypochromism at 40 uM after 90 mins by UV/visible spectrophotometric analysis; format: nucleic-acid assay; details: Bos taurus
Method in brief: (§6)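 CT-DNA stock in 10 mM Tris-HCl pH 7.9 (A260/A280 1.89–2.01; concentration from ε260 6600 M–1 cm–1). Compound (10, 20 or 40 μM) plus CT-DNA (95 μM) in 40 mM bicarbonate pH 8.4, 37 °C 90 min; spectra 200–800 nm. Hyper/hypochromism at 259 nm from bound versus summed free compound and DNA extinction; triplicate.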

[15] = tested on: HeLa; assay: Cell cycle arrest in human HeLa cells assessed as accumulation at G2/M phase at 2 times IC50 after 24 hrs by propidium iodide staining-based flow cytometric method; format: functional; method in brief: as §3
[16] = tested on: Calf thymus DNA; assay: Displacement of Hoechst 33258 from calf thymus DNA assessed as quenching constant by fluorescence spectrophotometric analysis; format: nucleic-acid assay; details: Bos taurus
Method in brief: (§7)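 CT-DNA 100 μM (per phosphate) in 40 mM bicarbonate pH 8.4 pretreated 20 min with Hoechst 33258 (28 μM final), then compound added stepwise. Excitation 350 nm, emission 390–550 nm, read at 444 nm, 10 nm slits; H–DNA as control. Quenching constant K by Stern–Volmer, I0/I versus r = [compound]/[DNA]; triplicate.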

[17] = tested on: Calf thymus DNA; assay: Binding affinity to calf thymus DNA assessed as hypochromism at 10 to 20 uM after 90 mins by UV/visible spectrophotometric analysis; format: nucleic-acid assay; details: Bos taurus; method in brief: as §6
[18] = tested on: HeLa; assay: Cell cycle arrest in human HeLa cells assessed as accumulation at sub-G1 phase at 2 times IC50 after 24 hrs in presence of caspase-8 inhibitor Z-IETD-FMK by propidium iodide-staining based flow cytometric method; format: functional; method in brief: as §2
[19] = tested on: A549; assay: Cytotoxicity against human A549 cells assessed as decrease in cell survival after 72 hrs by MTT assay; format: functional, cell-based; details: A549, 72 h; method in brief: as §5
[20] = tested on: Calf thymus DNA; assay: Displacement of Hoechst 33258 from calf thymus DNA assessed as fluorescence intensity of compound-DNA complex at 22 uM by fluorescence spectrophotometric analysis relative to control; format: nucleic-acid assay; details: Bos taurus; method in brief: as §7
[21] = tested on: HeLa; assay: Cytotoxicity against human HeLa cells assessed as decrease in cell survival after 72 hrs by MTT assay; format: functional, cell-based; method in brief: as §5
[22] = tested on: MRC5; assay: Induction of DNA damage in human MRC5 cells assessed as formation of DNA breaks at 25 uM after 24 hrs by comet assay relative to control; format: functional; method in brief: as §4
[23] = tested on: HeLa; assay: Downregulation of miR-155 expression in human HeLa cells at 10 uM after 24 hrs by RT-qPCR method; format: functional, cell-based
[24] = tested on: HeLa; assay: Upregulation of MMP9 gene expression in human HeLa cells at 10 uM after 24 hrs by RT-qPCR method; format: functional, cell-based
[25] = tested on: HeLa; assay: Downregulation of miR-133b expression in human HeLa cells at 10 uM after 24 hrs by RT-qPCR method; format: functional, cell-based
[26] = tested on: HeLa; assay: Downregulation of miR-21 expression in human HeLa cells at 10 uM after 24 hrs by RT-qPCR method; format: functional, cell-based
[27] = tested on: Calf thymus DNA; assay: Binding affinity to calf thymus DNA at 10 to 40 uM after 90 mins by UV/visible spectrophotometric analysis; format: nucleic-acid assay; details: Bos taurus; method in brief: as §6
[28] = tested on: HeLa; assay: Downregulation of MMP2 gene expression in human HeLa cells at 10 uM after 24 hrs by RT-qPCR method; format: functional, cell-based
[29] = tested on: HeLa; assay: Cell cycle arrest in human HeLa cells assessed as accumulation at sub-G1 phase at IC50 and 2 times IC50 after 24 hrs by propidium iodide staining-based flow cytometric method; format: functional; method in brief: as §3
[30] = tested on: MRC5; assay: Cytotoxicity against human MRC5 cells assessed as decrease in cell survival after 72 hrs by MTT assay; format: cell-based; details: MRC5, 72 h; method in brief: as §5
[31] = Antioxidant activity assessed as DPPH free radical scavenging activity after 30 mins; format: functional
Method in brief: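 DPPH (0.05 mM in methanol) mixed with equal volume of compound (DMSO solution diluted in methanol), kept in dark at room temperature 30 min; absorbance at 517 nm, methanol control, ascorbic acid positive control. IC50 = concentration giving 50% of maximum scavenging; mean ± SD of independent triplicate experiments.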

Kb [6]: 1.09 ×10³ /M | Activity [11]: inactive | Activity [14]: inactive | K [16]: 3.3 | Activity [17]: 13% | Activity [20]: 58% | Activity [27]: Active | IC50 [31]: 12 µM
Compound: O=C(/C=C/c1ccc(C(=O)Nc2nnc(-c3ccc(O)c(O)c3)s2)cc1)c1ccccc1
Activity [1]: Active | Activity [2]: Active | Activity [3]: Active | Activity [4]: inactive | Activity [5]: Active | Activity [7]: inactive | Activity [8]: Dose-dependent effect | IC50 [9]: 8.4 µM | Activity [10]: Active | Activity [12]: Active | Activity [13]: inactive | Activity [15]: Active | Activity [18]: inactive | IC50 [19]: 42.8 µM | IC50 [21]: 9.37 µM | Activity [22]: 45% | Activity [23]: Active | Activity [24]: Active | Activity [25]: Active | Activity [26]: Active | Activity [28]: Active | Activity [29]: Active | IC50 [30]: 36 µM
